Screening results: PubChem BioAssay, several laboratories
Furin inhibitor: human furin inhibitors, primary screen, biochemical, fluorescence intensity. AID 463115, 2010. 220,000 tested, 0.061% active. inhibition, % at 20 µM or 30 µM. purified furin, fluorogenic substrate cleavage. P09958; in the data active = inhibition above about 25%
FXIIa inh 1536: human FXIIa protease inhibitors, primary screen, biochemical, 1536-well | Coagulation factor XII (Homo sapiens), P00748 | purified FXIIa, Boc-QGR-AMC fluorogenic substrate, 2 h | inhibition, % at 5 µM | 220,000 tested, 0.3% active | AID 800, 2007; in the data active = inhibition above about 40%
PERK inh: block of dimerizer-induced PERK translation repression, primary screen, PERK inhibitor project, CHO PERK-DD cells, SEAP luminescence, HTS; CHO PERK-DD fusion, SEAP luminescence translation reporter; inhibition, % at 5.6 µM; 220,000 tested, 0.17% active; AID 1416, 2008;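 active = inhibition above the mean inhibition of all tested compounds plus 3 SD, set separately per screening campaign, cut at about 2.9% in these data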;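 also: PERK kinase domain activated by AP20187 dimerizer at 100 nM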
KLK5 inh: human KLK5 protease inhibitors, primary screen, biochemical, 1536-well. Kallikrein-5 (Homo sapiens), Q9Y337. recombinant hK5, fluorogenic AMC substrate cleavage. inhibition, % at 5 µM. 210,000 tested, 0.59% active. AID 873, 2007;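 active = inhibition of 40% or more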
Thrombin inh: human alpha-thrombin inhibitors, primary screen, counter-screen for coagulation protease inhibitor project, biochemical, 1536-well, fluorogenic AMC substrate. Prothrombin (Homo sapiens), P00734. Boc-VPR-AMC fluorogenic substrate cleavage. inhibition, % at 5 µM. 220,000 tested, 0.26% active;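 active = inhibition at or above 40%; inactive = inhibition below 40%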
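Test system: human alpha-thrombin protein / Dosing: one concentration per compound, 5 µM, with 0.2% DMSO / Medium: pH 7.5 Tris-saline with Tween 20 / Benchmarks: no-compound enzyme wells and no-enzyme blanks / Read-out basis: percent inhibition of thrombin substrate cleavage / Timing: reaction at room temperature / Measured by: fluorescence, ex 355 nm, em 460 nm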
FXIa inh: human FXIa protease inhibitors, primary screen, biochemical, 1536-well | Coagulation factor XI (Homo sapiens), P03951 | purified FXIa, Boc-Glu-Ala-Arg-AMC fluorogenic substrate | AID 798, 2007 | inhibition, % at 5 µM | 220,000 tested, 0.14% active;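 active = inhibition of at least 40%; inactive = inhibition below 40%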;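 also: fluorescence of freed AMC excited at 355 nm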
Numbers stand for hits. Shown are actives, neighbours in structure and some others; about 1.2% of the full set was active somewhere.

`COc1ccc(C2=NCCn3cccc32)c(OC)c1` gave Furin inhibitor inactive, FXIIa inh 1536 inactive, PERK inh inactive, KLK5 inh 41, Thrombin inh inactive and FXIa inh inactive.
`Cc1ccc2cc(CNC(C)(C)C)c(=O)[nH]c2c1` gave Furin inhibitor inactive, FXIIa inh 1536 inactive, PERK inh inactive, KLK5 inh inactive, Thrombin inh inactive and FXIa inh inactive.
Screening CCn1c(SCC(=O)Nc2cccnc2Cl)nnc1-c1ccccc1 returned Furin inhibitor inactive, FXIIa inh 1536 105.9, PERK inh inactive, KLK5 inh 62.0, Thrombin inh inactive and FXIa inh inactive.
Cc1ccc(C(C)C)c(OCc2n[nH]c(=S)o2)c1 was read as Furin inhibitor inactive, FXIIa inh 1536 inactive, PERK inh inactive, KLK5 inh inactive, Thrombin inh inactive and FXIa inh inactive.
Screening COc1cccc(N2CCCn3c2nc2c3c(=O)n(CCN3CCOCC3)c(=O)n2C)c1 returned Furin inhibitor inactive, FXIIa inh 1536 inactive, PERK inh inactive, KLK5 inh inactive, Thrombin inh inactive and FXIa inh inactive.
For Cc1cccc(C)c1NC(=O)c1cn(-c2ccccc2)nc1-c1ccccc1 the results were Furin inhibitor inactive, FXIIa inh 1536 inactive, PERK inh inactive, KLK5 inh inactive, Thrombin inh inactive and FXIa inh inactive.
Cc1ccc(CNC(=O)/C=C/c2ccccc2Cl)cc1 was read as Furin inhibitor inactive, FXIIa inh 1536 inactive, PERK inh 3.0, KLK5 inh inactive, Thrombin inh inactive and FXIa inh inactive.
Screening CCOC(=O)CSc1nnc(-c2ccc(OC)cc2)n1CC returned Furin inhibitor inactive, FXIIa inh 1536 inactive, PERK inh inactive, KLK5 inh 77.5, Thrombin inh inactive and FXIa inh inactive.
`COc1ccc(S(=O)(=O)n2nc(OC(=O)c3cccs3)cc2NC(=O)c2cccs2)cc1` gave Furin inhibitor inactive, FXIIa inh 1536 inactive, PERK inh inactive, KLK5 inh inactive, Thrombin inh inactive and FXIa inh inactive.
Cc1cccc(Cn2cnc3c(NS(C)(=O)=O)c(C)c(C)cc32)c1 was read as Furin inhibitor inactive, FXIIa inh 1536 inactive, PERK inh inactive, KLK5 inh 57, Thrombin inh inactive and FXIa inh inactive.
CN(Cc1ccccc1)C(=S)Nc1ccc2nc3n(c(=O)c2c1)CCCCC3 was read as Furin inhibitor inactive, FXIIa inh 1536 inactive, PERK inh inactive, KLK5 inh inactive, Thrombin inh inactive and FXIa inh inactive.
`CCOC(=O)C1=NOC(CN(c2ccccc2)S(=O)(=O)c2ccc(Cl)cc2)C1` (stereo not given) gave Furin inhibitor inactive, FXIIa inh 1536 inactive, PERK inh inactive, KLK5 inh inactive, Thrombin inh inactive and FXIa inh inactive.
`Cc1ccc(NC(=O)CN2CCN(S(=O)(=O)c3cccs3)CC2)cc1S(=O)(=O)N(C)C` gave Furin inhibitor inactive, FXIIa inh 1536 inactive, PERK inh inactive, KLK5 inh inactive, Thrombin inh inactive and FXIa inh inactive.
`CCn1cc(C(=O)NCc2ccc3c(c2)OCO3)c(=O)c2cc(F)c(N3CCN(C(=O)c4ccco4)CC3)cc21` gave Furin inhibitor inactive, FXIIa inh 1536 inactive, PERK inh inactive, KLK5 inh inactive, Thrombin inh inactive and FXIa inh inactive.
`COc1cc(C(=O)N2CCC(O)(c3ccccc3)CC2)cc(OC)c1OC` gave Furin inhibitor inactive, FXIIa inh 1536 inactive, PERK inh inactive, KLK5 inh 50.7, Thrombin inh inactive and FXIa inh inactive.
Screening CCn1cc(C(=O)O)c(=O)c2cc(S(=O)(=O)N(C)C)ccc21 returned Furin inhibitor inactive, FXIIa inh 1536 inactive, PERK inh 3.2, KLK5 inh inactive, Thrombin inh inactive and FXIa inh inactive.
O=C(Nc1ccc(F)cc1)C1CCN(c2nnnn2-c2ccccc2)CC1 was read as Furin inhibitor inactive, FXIIa inh 1536 inactive, PERK inh inactive, KLK5 inh inactive, Thrombin inh inactive and FXIa inh inactive.
`CCOC(=O)N1CCN(C(=O)c2ccccc2NC(=O)c2ccc(F)cc2)CC1` gave Furin inhibitor inactive, FXIIa inh 1536 inactive, PERK inh inactive, KLK5 inh 58, Thrombin inh inactive and FXIa inh inactive.
COc1cccc(C2CC(c3ccc(F)cc3)Nc3nc(N)nn32)c1 (stereo not given) was read as Furin inhibitor inactive, FXIIa inh 1536 inactive, PERK inh inactive, KLK5 inh 52.6, Thrombin inh inactive and FXIa inh inactive.
COCCNC(=O)C(c1ccc(C)o1)N(C(=O)c1snc(C(N)=O)c1N)c1ccc(C)c(C)c1 (stereo not given) was read as Furin inhibitor inactive, FXIIa inh 1536 inactive, PERK inh inactive, KLK5 inh 44, Thrombin inh inactive and FXIa inh inactive.
For COc1cc(CNc2ncn[nH]2)cc(Br)c1OC the results were Furin inhibitor inactive, FXIIa inh 1536 inactive, PERK inh inactive, KLK5 inh 71, Thrombin inh inactive and FXIa inh inactive.
Screening Cc1ccc(C(C)C)c(OCc2nc(-c3nonc3N)no2)c1 returned Furin inhibitor inactive, FXIIa inh 1536 inactive, PERK inh inactive, KLK5 inh 54, Thrombin inh inactive and FXIa inh inactive.
`COC(=O)c1ccc(NC(=S)Nc2ccc(O)cc2)cc1` gave Furin inhibitor inactive, FXIIa inh 1536 61, PERK inh inactive, KLK5 inh inactive, Thrombin inh inactive and FXIa inh inactive.
`Cc1ccc(NN2C(=O)C=C(c3ccccc3)C2=O)cc1` gave Furin inhibitor inactive, FXIIa inh 1536 inactive, PERK inh inactive, KLK5 inh inactive, Thrombin inh inactive and FXIa inh inactive.
Screening O=C(CSc1nnnn1-c1ccc(Cl)c(C(=O)O)c1)NC(c1ccccc1)c1ccccc1 returned Furin inhibitor inactive, FXIIa inh 1536 inactive, PERK inh inactive, KLK5 inh inactive, Thrombin inh inactive and FXIa inh inactive.
`CS(=O)(=O)N(CC(=O)NCc1ccco1)Cc1ccc(Cl)cc1` gave Furin inhibitor inactive, FXIIa inh 1536 inactive, PERK inh inactive, KLK5 inh 78, Thrombin inh inactive and FXIa inh inactive.
Screening CCc1ccc(NC(=S)Nc2ccc3[nH]c(=O)[nH]c3c2)cc1 returned Furin inhibitor inactive, FXIIa inh 1536 inactive, PERK inh 3.0, KLK5 inh inactive, Thrombin inh inactive and FXIa inh inactive.
For C=CCn1c(SCC(=O)Nc2c(C)cccc2C)nnc1-c1ccncc1 the results were Furin inhibitor inactive, FXIIa inh 1536 inactive, PERK inh inactive, KLK5 inh inactive, Thrombin inh inactive and FXIa inh inactive.
